Columns and labels:
[1] = target: T1, 5-hydroxytryptamine receptor 1A (Homo sapiens, UniProt P08908); experiment: Displacement of [3H]8-OH-DPAT from human cloned 5-HT1A receptor expressed in human HeLa cells; type: cell-based
T1 sequence (P08908 whole entry): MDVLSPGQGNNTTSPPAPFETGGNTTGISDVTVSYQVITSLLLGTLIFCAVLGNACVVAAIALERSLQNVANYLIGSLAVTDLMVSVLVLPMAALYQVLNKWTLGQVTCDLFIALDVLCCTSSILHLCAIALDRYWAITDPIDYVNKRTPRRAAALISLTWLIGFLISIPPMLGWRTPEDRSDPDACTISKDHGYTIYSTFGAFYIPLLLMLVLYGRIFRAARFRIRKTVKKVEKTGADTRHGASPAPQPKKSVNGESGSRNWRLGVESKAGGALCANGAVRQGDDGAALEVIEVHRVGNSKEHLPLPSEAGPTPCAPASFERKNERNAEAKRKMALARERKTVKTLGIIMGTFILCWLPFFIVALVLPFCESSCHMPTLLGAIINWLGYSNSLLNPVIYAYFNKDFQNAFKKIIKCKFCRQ
Summary of the method: (§1)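 Compounds at 0.1 nM–10 µM in 50 mM Tris-HCl pH 7.4, 5 mM MgSO4, 120 min at 37 °C. Filtered on PEI-soaked GF/C. Nonspecific binding with 10 µM 8-OH-DPAT. […] Mean of three experiments, triplicate samples.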

[2] = target: T2, ATP-dependent translocase ABCB1 (Homo sapiens, UniProt P08183); experiment: Inhibition of ABCB1 transfected in MDCK cells assessed as increase in calcein-AM accumulation; type: cell-based
T2 sequence (P08183 whole entry): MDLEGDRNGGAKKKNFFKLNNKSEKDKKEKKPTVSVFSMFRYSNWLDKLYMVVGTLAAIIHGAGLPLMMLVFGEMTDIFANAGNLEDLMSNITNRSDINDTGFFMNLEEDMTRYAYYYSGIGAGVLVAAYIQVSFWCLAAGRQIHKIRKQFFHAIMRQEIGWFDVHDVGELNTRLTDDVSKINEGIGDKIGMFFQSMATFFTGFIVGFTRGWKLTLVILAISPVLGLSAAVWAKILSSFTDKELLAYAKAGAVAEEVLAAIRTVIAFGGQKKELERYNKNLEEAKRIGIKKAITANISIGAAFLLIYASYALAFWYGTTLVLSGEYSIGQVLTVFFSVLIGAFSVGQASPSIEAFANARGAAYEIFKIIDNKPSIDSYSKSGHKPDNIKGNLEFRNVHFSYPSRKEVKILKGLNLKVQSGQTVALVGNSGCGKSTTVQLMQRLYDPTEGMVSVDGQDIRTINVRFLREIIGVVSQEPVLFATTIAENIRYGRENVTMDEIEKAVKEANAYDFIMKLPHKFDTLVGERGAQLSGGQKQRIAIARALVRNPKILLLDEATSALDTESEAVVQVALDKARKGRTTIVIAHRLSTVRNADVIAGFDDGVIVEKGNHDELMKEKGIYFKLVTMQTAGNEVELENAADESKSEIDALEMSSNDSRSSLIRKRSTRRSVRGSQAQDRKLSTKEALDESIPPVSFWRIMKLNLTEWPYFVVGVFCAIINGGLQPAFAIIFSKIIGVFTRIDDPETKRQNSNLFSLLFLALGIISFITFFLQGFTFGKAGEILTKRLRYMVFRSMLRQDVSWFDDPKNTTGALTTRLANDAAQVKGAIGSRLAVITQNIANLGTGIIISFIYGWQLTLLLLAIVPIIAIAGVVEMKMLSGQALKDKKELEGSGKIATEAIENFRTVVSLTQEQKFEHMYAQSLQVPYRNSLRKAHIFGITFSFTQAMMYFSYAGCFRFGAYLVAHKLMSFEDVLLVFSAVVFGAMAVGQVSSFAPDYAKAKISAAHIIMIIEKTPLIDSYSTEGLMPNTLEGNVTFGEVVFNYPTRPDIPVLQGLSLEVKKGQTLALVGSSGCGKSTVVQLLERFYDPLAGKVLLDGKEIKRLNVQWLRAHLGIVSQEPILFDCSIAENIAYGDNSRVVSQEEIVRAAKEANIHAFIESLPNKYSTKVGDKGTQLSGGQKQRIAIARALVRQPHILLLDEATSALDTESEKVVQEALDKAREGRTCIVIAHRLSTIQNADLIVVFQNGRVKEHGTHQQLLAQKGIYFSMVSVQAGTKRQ

[3] = target: T3, 5-hydroxytryptamine receptor 1A (Homo sapiens) (UniProt P08908); experiment: Displacement of [3H]8-OH-DPAT from human cloned 5-HT1A receptor expressed in human HeLa cells at 10 uM; type: cell-based; summary of the method: as §1
T3 sequence (whole entry): T1 sequence (P08908 whole entry)

Caco-2 = experiment: Ratio of apparent permeability from basolateral to apical over apical to basolateral side of human Caco-2 cells after 120 mins by UV-visible spectroscopy; conditions: caco-2, 2 h
[4] = target: T2, ATP-dependent translocase ABCB1; experiment: Inhibition of ABCB1-mediated [3H]vinblastine transportation in human Caco-2 cells; type: cell-based
Summary of the method: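 Caco-2 monolayers grown 21 days (TEER >800 Ω × cm²). 20 nM [3H]vinblastine added to the basolateral side with or without compound (200 nM–400 µM) for 120 min at 37 °C. Appearance on the apical side measured by scintillation counting. IC50 from nonlinear fit. Mean of three experiments, triplicate samples.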

D(2) dopamine receptor [5] = target: T4, D(2) dopamine receptor (Homo sapiens, UniProt P14416); experiment: Displacement of [3H]spiroperidol from human cloned dopaminergic D2 receptor expressed in rat C6 cells; type: cell-based
T4 sequence (P14416 whole entry): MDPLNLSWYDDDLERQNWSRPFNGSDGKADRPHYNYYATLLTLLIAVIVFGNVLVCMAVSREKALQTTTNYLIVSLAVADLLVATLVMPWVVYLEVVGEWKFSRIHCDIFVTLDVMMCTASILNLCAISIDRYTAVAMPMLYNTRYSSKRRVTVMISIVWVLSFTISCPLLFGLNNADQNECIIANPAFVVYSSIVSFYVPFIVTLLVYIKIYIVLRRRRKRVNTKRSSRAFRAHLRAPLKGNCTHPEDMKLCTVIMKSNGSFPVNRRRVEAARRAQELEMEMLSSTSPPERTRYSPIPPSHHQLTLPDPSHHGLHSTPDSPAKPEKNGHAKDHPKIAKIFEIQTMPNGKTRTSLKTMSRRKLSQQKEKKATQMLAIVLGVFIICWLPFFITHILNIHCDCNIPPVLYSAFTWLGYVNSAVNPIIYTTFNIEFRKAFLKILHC

D(2) dopamine receptor [6] = target: T4, D(2) dopamine receptor; experiment: Displacement of [3H]spiroperidol from human cloned dopaminergic D2 receptor expressed in rat C6 cells at 10 uM; type: cell-based
Summary of the method: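 Buffer was 50 mM Tris, 10 mM MgCl2, 1 mM EDTA, pH 7.4. Incubated 60 min at 27 °C, then filtered on PEI-soaked GF/C. Nonspecific binding with 10 µM haloperidol.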

[7] = target: T2, ATP-dependent translocase ABCB1; experiment: Inhibition of ABCB1 in human Caco-2 cells assessed as ATPase activation at 100 uM after 2 hrs; type: cell-based; conditions: caco-2, 2 h
Summary of the method: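 Caco-2 cells seeded at 2 × 10⁴ cells/well and held overnight at 37 °C, 5% CO2. Exposed to compound in complete medium for 2 h at 37 °C. Cells then lysed and ATP read by luciferase luminescence after 10 min dark adaptation. Tested at 100 µM; a positive response is reported as a percentage.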

ABCB1 = ABCB1 (Homo sapiens, UniProt P08183); experiment: Activation of ABCB1 in human Caco-2 cells assessed as ATPase activation at 100 uM after 2 hrs
Chain of ABCB1 (P08183 whole entry): as the sequence (P08183 whole entry) above

[8] = target: T5, Broad substrate specificity ATP-binding cassette transporter ABCG2 (Homo sapiens, UniProt Q9UNQ0); experiment: Inhibition of ABCG2
T5 sequence (Q9UNQ0 whole entry): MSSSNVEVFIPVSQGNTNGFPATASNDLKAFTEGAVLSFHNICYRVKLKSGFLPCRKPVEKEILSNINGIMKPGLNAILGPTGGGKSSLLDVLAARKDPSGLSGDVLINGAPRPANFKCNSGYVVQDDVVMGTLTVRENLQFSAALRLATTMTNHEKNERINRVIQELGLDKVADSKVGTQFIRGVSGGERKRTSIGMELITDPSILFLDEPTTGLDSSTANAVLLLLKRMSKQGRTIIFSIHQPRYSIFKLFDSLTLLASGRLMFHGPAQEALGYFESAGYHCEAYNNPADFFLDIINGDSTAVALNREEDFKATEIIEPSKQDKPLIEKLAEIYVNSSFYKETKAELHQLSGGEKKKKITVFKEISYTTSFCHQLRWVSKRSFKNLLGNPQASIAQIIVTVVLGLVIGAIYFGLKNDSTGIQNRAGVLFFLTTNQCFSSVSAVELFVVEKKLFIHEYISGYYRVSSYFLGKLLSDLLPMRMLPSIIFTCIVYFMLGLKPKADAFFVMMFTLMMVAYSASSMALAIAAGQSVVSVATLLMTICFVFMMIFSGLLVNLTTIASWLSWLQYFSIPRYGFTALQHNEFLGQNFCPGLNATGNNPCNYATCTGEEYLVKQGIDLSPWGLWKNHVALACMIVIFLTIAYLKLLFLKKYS

[9] = target: T2, ATP-dependent translocase ABCB1; experiment: Inhibition of ABCB1

SMILES	Ki [1] [nM]	IC50 [2] [nM]	inhibition [3] [%]	Ratio (Caco-2)	IC50 [4] [nM]	Ki (D(2) dopamine receptor [5]) [nM]	inhibition (D(2) dopamine receptor [6]) [%]	Activity [7]	activation at 2 h, 100 µM (ABCB1) [%]	IC50 [8] [nM]	IC50 [9] [nM]
COc1cccc(CCc2ccccc2OCCCCN2CCc3cc(OC)c(OC)cc3C2)c1	> 5000	160	18	5.8	190	> 1000	40	Not Active			
COc1cccc(CCc2ccccc2OCCCCCN2CCN(c3ccccc3OC)CC2)c1	> 5000		14	5.2	1270	> 1000	35		15		
COc1cccc(CCc2ccccc2OCCN2CCN(C)CC2)c1	> 5000	7760	48	6.8	800	178		Not Active			
COc1cccc(CCc2ccccc2OCCCCCN2CCc3cc(OC)c(OC)cc3C2)c1	> 5000	110	22	4.9	350	> 1000	18		20		
COc1cccc(CCc2ccccc2OCCN2CCc3cc(OC)c(OC)cc3C2)c1	> 5000	780	26	6.4	750	> 1000	12		55		
COc1cccc(CCc2ccccc2OCCCCN2CCN(c3ccccc3OC)CC2)c1	1090			3.9	5800	67			54		
COc1cccc(CCc2ccccc2OCCCCN2CCN(c3ccc(F)cc3)CC2)c1	> 5000		47			1320			25		
COc1cccc(CCc2ccccc2OCCCN2CCc3cc(OC)c(OC)cc3C2)c1	> 5000	90	36	4.3	140	> 1000	35	Not Active			
COc1cccc(CCc2ccccc2OCCN2CCN(c3ncccn3)CC2)c1	656					629		Not Active			
COc1cccc(CCc2ccccc2OCCCN2CCN(c3cccc(C(F)(F)F)c3)CC2)c1	2870			4.4	6500	1410		Not Active			
COc1cccc(CCc2ccccc2OCCCN2CCN(c3ccccc3OC)CC2)c1	756			8.1	14000	6.3			20		
COc1cccc(CCc2ccccc2OCCCN2CCN(C)CC2)c1	> 5000		40	4.7	2500	565		Not Active			
COc1cccc(CCc2ccccc2OCCCCN2CCN(c3cccc(Cl)c3)CC2)c1	1310			5.1	1800	> 1000	35	Not Active			
COc1cccc(CCc2ccccc2OCc2cccc(OC)c2OC)c1										120000	
COc1cccc(CCc2ccccc2NCc2cccc(OC)c2OC)c1										1500	85
COc1cccc(CCc2ccccc2OCCCN2CCN(c3ccc(F)cc3)CC2)c1	800					655			38		

SMILES	Ki [1] [nM]	IC50 [2] [nM]	inhibition [3] [%]	Ratio (Caco-2)	IC50 [4] [nM]	Ki (D(2) dopamine receptor [5]) [nM]	inhibition (D(2) dopamine receptor [6]) [%]	Activity [7]	activation at 2 h, 100 µM (ABCB1) [%]	IC50 [8] [nM]	IC50 [9] [nM]
COc1cccc(CCc2ccccc2OCCCN2CCc3ccccc3C2)c1	1120	1140		6.3	500	114		Not Active			
COc1cccc(CCc2ccccc2OCCN2CCN(c3cccc(C(F)(F)F)c3)CC2)c1	1410			2.6	40000	> 1000	31	Not Active			
COc1cc2c(cc1OC)CN(CCc1ccc(NC(=O)c3cccc4c(=O)c5cccc(OC)c5[nH]c34)cc1)CC2								Not Active			
COc1cccc(CCc2ccccc2OCCCCCN2CCN(c3cccc(Cl)c3)CC2)c1	> 5000		14			> 1000	25	Not Active			
COc1cccc(CCc2ccccc2OCCN2CCc3ccccc3C2)c1	1310			7.2	12000	> 1000	35	Not Active			
COc1cccc(CCc2ccccc2OCCCCN2CCc3ccccc3C2)c1	1330					> 1000	48	Not Active			
COc1cccc(CCc2ccccc2OCCCCCN2CCN(C)CC2)c1	> 5000		24	2.5	6820	> 1000	26	Not Active			
COc1cccc(CCc2ccccc2OCCN2CCN(c3cccc(Cl)c3)CC2)c1	686			3.6	3200	> 1000	43	Not Active			
COc1cccc(CCc2ccccc2OCCCCCN2CCc3ccccc3C2)c1	> 5000		15	7.3	3170	> 1000	16	Not Active			
COc1cccc(CCc2ccccc2OCCN2CCN(c3ccc(F)cc3)CC2)c1	783			2.2	10000	> 1000	38		10		
COc1cccc(CCc2ccccc2OCCCN2CCN(c3ncccn3)CC2)c1	331			131	1200	20		Not Active			
COc1cccc(CCc2ccccc2OCCCCCN2CCN(c3ncccn3)CC2)c1	> 5000		38	7.1	1720	> 1000	24	Not Active			
COc1cccc(CCc2ccccc2OCCN2CCN(c3ccccc3OC)CC2)c1	1240			6.8	25000	427			10		
COc1cccc(CCc2ccccc2OCCCCN2CCN(C)CC2)c1	> 5000	4780	38	6.3	150	> 1000	14	Not Active			
COc1cccc(CCc2ccccc2OCCCN2CCN(c3cccc(Cl)c3)CC2)c1	1130			6.8	2500	298		Not Active			
COc1cccc(CCc2ccccc2OCCCCCN2CCN(c3ccc(F)cc3)CC2)c1	> 5000		27			847			40		

— ChEMBL document CHEMBL1140844, “2-[(3-Methoxyphenylethyl)phenoxy]-based ABCB1 inhibitors: effect of different basic side-chains on their biological properties” (J Med Chem, 2008)
